This note sets out measurements from paper PMC4401146 (Journal of Cellular and Molecular Medicine, 2008).

What all share (format): biochemical
Experiment [1] has as its target PMCA4 (Homo sapiens, UniProt P23634). The experiment can be described thus: PMCA Ca2+-Mg2+-ATPase in human erythrocyte ghosts, coupled enzyme assay. In outline: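 Human erythrocyte leaky ghosts were EDTA-washed to strip calmodulin; 0.2–0.4 mg protein per assay. Pyruvate kinase–LDH coupled NADH assay at 37°C in 30 mM imidazole-HCl pH 7.0 with 0.1 mM ouabain, 6 mM MgCl2, 0.5 mM ATP, 0.5 mM EGTA and 4 μg/ml calmodulin. Basal Mg2+-ATPase was subtracted from activity after CaCl2 addition. Ki came from a non-linear fit, saturating substrates; 3–4 measurements over 2–4 days.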

Experiment [2] has as its target T1, PMCA1 (Oryctolagus cuniculus, UniProt Q00804).
T1 sequence (Q00804 1-1220): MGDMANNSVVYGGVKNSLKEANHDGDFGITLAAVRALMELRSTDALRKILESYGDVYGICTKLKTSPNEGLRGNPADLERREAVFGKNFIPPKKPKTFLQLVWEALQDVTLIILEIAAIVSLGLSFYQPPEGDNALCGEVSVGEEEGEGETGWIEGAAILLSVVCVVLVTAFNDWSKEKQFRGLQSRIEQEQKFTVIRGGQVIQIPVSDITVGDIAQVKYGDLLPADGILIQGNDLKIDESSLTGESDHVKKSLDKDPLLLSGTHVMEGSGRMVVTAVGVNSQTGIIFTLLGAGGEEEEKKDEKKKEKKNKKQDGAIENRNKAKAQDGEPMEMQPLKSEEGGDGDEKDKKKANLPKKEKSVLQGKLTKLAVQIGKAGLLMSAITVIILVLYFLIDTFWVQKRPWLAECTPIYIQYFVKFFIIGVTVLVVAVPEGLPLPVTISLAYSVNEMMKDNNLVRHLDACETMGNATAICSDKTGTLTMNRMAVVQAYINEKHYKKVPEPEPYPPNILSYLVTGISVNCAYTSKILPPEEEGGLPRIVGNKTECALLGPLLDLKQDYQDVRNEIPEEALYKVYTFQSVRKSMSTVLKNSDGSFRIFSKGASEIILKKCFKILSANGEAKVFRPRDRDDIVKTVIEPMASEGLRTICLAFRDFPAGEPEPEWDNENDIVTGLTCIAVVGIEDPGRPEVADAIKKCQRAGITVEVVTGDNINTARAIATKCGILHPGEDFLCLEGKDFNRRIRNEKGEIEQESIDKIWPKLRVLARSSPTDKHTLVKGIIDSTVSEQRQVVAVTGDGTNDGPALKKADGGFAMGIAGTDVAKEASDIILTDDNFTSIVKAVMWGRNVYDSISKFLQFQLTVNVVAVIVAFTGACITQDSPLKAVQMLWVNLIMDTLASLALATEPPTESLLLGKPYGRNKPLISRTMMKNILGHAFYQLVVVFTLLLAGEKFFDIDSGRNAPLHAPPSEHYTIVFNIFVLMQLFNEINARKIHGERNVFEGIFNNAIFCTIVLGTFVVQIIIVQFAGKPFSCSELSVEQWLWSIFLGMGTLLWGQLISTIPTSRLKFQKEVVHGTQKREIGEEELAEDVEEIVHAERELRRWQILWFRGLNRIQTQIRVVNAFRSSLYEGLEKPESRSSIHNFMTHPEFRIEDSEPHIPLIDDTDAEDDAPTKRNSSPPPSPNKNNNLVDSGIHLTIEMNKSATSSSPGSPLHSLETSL
The experiment can be described thus: Ca2+-Mg2+-ATPase of rabbit duodenal mucosal PM rich fraction. In short, it runs like this: (§1)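 Sources: a plasma membrane-enriched fraction from rabbit duodenal mucosa, rich in PMCA1 with little PMCA4, and microsomes from baculovirus-infected Sf9 cells expressing PMCA2 or PMCA3. Activity was followed by NADH loss in a coupled assay at 37°C: basal Mg2+-ATPase, then CaCl2 added, difference taken. Each day's mean control activity was 100%. Ki was fitted by non-linear regression; 3–4 measurements over 2–4 days.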

Experiment [3] deals with T2, PMCA2 (Homo sapiens, UniProt Q01814).
T2 sequence (Q01814 1-1243): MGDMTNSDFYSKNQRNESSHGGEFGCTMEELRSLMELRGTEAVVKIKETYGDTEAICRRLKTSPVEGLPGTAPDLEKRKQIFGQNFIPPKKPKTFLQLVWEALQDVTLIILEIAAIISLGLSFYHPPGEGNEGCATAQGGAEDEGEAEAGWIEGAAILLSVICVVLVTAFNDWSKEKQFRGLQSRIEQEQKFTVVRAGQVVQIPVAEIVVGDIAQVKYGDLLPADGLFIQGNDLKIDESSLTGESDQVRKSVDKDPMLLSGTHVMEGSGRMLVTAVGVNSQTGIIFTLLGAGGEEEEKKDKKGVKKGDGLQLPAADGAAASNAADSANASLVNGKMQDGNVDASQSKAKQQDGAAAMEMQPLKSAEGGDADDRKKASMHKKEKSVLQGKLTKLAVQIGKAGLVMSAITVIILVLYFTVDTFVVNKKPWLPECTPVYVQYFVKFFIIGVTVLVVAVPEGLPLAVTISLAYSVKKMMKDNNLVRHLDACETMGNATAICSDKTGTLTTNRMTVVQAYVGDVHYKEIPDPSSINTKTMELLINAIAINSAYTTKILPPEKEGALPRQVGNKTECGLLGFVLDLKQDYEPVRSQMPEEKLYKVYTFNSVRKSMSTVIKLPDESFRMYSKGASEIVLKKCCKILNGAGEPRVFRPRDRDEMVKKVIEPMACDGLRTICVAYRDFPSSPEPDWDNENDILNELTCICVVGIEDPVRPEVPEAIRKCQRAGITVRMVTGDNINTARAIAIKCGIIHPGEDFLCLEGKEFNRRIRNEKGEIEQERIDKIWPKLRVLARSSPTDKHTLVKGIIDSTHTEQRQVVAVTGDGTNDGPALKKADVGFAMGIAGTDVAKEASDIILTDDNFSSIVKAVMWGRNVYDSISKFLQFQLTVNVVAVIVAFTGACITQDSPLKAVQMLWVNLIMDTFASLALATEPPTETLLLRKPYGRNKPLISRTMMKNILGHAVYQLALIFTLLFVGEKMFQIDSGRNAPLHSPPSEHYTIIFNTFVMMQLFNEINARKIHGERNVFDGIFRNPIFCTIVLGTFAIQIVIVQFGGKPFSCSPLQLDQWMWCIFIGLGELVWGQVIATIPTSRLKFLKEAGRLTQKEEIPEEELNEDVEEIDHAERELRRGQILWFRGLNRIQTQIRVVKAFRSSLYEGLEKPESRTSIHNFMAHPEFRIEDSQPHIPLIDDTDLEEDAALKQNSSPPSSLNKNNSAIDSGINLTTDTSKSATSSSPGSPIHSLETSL
The experiment can be described thus: Ca2+-Mg2+-ATPase of microsomes from overexpressing insect cells sf9. In outline:
as §1

For experiment [4], the target named is T3, PMCA3 (Homo sapiens, UniProt Q16720).
T3 sequence (Q16720 1-1220): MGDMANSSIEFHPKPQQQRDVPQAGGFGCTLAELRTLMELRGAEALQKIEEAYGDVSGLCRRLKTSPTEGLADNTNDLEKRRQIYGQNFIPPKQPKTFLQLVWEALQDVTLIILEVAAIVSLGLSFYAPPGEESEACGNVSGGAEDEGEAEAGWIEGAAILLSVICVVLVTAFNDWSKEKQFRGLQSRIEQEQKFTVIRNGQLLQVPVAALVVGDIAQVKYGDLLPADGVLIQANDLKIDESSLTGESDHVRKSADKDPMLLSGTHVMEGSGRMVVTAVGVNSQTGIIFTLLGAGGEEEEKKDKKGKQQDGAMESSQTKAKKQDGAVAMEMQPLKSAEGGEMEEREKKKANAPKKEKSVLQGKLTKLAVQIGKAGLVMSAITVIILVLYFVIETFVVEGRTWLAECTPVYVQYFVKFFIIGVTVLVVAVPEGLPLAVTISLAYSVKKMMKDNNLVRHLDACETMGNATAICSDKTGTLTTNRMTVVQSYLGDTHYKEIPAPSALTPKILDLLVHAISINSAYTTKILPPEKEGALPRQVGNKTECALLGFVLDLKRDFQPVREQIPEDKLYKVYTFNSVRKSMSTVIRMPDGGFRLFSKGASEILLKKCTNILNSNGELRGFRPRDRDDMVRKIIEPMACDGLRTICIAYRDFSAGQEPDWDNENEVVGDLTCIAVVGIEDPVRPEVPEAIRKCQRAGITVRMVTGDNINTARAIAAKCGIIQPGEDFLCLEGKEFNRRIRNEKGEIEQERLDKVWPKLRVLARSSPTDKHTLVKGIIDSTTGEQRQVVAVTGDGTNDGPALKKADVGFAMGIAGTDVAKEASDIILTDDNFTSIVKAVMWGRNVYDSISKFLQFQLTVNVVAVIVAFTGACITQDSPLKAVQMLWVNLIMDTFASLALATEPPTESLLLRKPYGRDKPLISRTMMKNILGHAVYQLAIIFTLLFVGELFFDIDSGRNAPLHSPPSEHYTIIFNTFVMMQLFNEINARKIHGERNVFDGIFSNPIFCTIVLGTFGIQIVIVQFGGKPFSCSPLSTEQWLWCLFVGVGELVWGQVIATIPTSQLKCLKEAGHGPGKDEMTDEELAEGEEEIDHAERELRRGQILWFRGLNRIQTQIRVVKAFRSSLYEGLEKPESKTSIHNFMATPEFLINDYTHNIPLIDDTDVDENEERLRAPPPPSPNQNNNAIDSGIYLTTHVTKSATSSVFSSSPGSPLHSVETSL
The experiment is described as above. In outline:
as §1

No end group written: not given here.

Regarding TAWSEVLDLLRRGGGSK-NH2 [caloxin 1c2], the Ki was found to be 2.3 ± 0.3 µM in experiment [1], 21 ± 6 µM in experiment [2], 40 ± 10 µM in experiment [3] and 67 ± 8 µM in experiment [4].

Usually Ki stands for the equilibrium dissociation constant of an inhibitor or competing ligand from its target. Higher therefore signals lower affinity.
